The values below come from ChEMBL document CHEMBL1150164, “New cytotoxic xenia diterpenoids from the Formosan soft coral Xenia umbellata” (2002).

Holding throughout (type): functional
Common to all, as to conditions: read-out: ED50 (the source's name)

Test [1] relates to P388. The test is described as follows: Cytotoxicity against mouse P388 cells. An outline of the steps:
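Murine P-388 lymphocytic leukaemia cells, supplied by an academic laboratory, were exposed to compounds in culture and cytotoxicity was measured in vitro.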

The test system of test [2] is A549. The test is described as follows: Cytotoxicity against human A549 cells. Put shortly:
(§1)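 In vitro cytotoxicity against cultured human tumour cell lines: A549 (lung adenocarcinoma) and HT-29 (colon adenocarcinoma), both obtained from a cell-line collection.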

For test [3], the system named is HT-29. Nature of the test: Cytotoxicity against human HT-29 cells. Put shortly: as §1

Converted amounts (≈) assume the structure as drawn.

With `C=C1CC[C@@H]2O[C@@]2(C)CC[C@H]2[C@H]1C(=O)O[C@@]2(/C=C/C=C(C)C)CO`, the EC50 in test [1] came to 3.66 µg/mL (≈ 11 µM); in test [2], 18.8 µg/mL (≈ 56.6 µM); in test [3] it was 5.33 µg/mL (≈ 16 µM).

Turning to `C=C1CC[C@@H]2O[C@@]2(C)CC[C@H](/C(=C\CC2OC2(C)C)COC(C)=O)[C@H]1C(=O)OC` (stereo partly specified) [XENITACIN], the figures for the EC50 in test [1], in test [2] and in test [3] were 1.09 µg/mL (≈ 2.68 µM), 3.26 µg/mL (≈ 8.02 µM) and 1.12 µg/mL (≈ 2.76 µM), respectively.

On to `C=C1CC/C=C(\C)CC[C@@H]2/C(=C\C=C\C(C)(C)O)[C@@H](OC)O[C@H](OC)[C@@H]12` [XENIBECIN], for which the EC50 was determined as 3.96 µg/mL (≈ 10.9 µM) in test [1], 13.4 µg/mL (≈ 37 µM) in test [2] and 12.5 µg/mL (≈ 34.5 µM) in test [3].

Consider `C=C1CC/C=C(\C)CC[C@@H]2/C(=C\C=C\C(C)(C)O)CO[C@H](O)[C@@H]12`, for which the EC50 in test [1] worked out at 3.45 µg/mL (≈ 10.8 µM); in test [2] it was 4.85 µg/mL (≈ 15.2 µM); in test [3], 12.9 µg/mL (≈ 40.5 µM).

With `C=C1CC[C@@H]2/C(=C\C=C\C(C)(C)O)COC(=O)[C@H]2C(=C)CCC1OO` (stereo partly specified), the EC50 in test [1] is 0.04 µg/mL (≈ 0.115 µM); in test [2], 4.77 µg/mL (≈ 13.7 µM); in test [3] it was 8.31 µg/mL (≈ 23.8 µM).

Consider `C=C1CC[C@@H]2O[C@@]2(C)CC[C@@H]2/C(=C\CC3OC3(C)C)COC(=O)[C@@H]12` (stereo partly specified), for which the EC50 in test [1] worked out at 3.35 µg/mL (≈ 10.1 µM); in test [2], 11.6 µg/mL (≈ 34.9 µM); in test [3], 7.77 µg/mL (≈ 23.4 µM).

Regarding `C=C1CC/C=C(\C)CC[C@@H]2/C(=C\CC3OC3(C)C)COC(=O)[C@@H]12` (stereo partly specified), the EC50 in test [1] was determined as 2.87 µg/mL (≈ 9.07 µM); in test [2] it was 11.2 µg/mL (≈ 35.4 µM); in test [3] it was 21.1 µg/mL (≈ 66.7 µM).
